Measurements reported in publication PMC9301635 (ACS Omega, 2022).
Read-outs that look alike come from different tables or passages of the source.

Key:
[1] = test system: HCT116 cells; assay: Caspase activation, ApoStat flow cytometry, HCT116; format: cell-based, human; details: IC50 dose, 72 h, fluorescence-labeled pan-caspase inhibitor
Summary of the method: (§1)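 Seeding in six-well plates was HCT116 2 × 10^5/well and SW480 1.5 × 10^5/well. Cells were exposed to test compound (DMSO vehicle, ≤0.1%) for 72 h. They were then stained with the FITC-labelled pan-caspase inhibitor ApoStat according to the manufacturer's protocol. The percentage of caspase-active cells was measured by flow cytometry. Data are representative of three independent experiments.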

[2] = test system: HCT116; assay: Crystal violet; format: cell-based, human; details: read-out: IC50 HCT116 CV
Summary of the method: (§2)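 Cells were grown in RPMI-1640 with 10% FCS and antibiotics at 37 °C, 5% CO2. Seeding per well was CT26 4 × 10^3, HT-29 1.5 × 10^4, SW480 3 × 10^3 and HCT116 5 × 10^3, with overnight adherence. Test compound came from a 200 mM DMSO stock (≤0.1% DMSO final) and was applied at 0–200 μM for 72 h. Viability was read by MTT or crystal violet, in triplicate.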

[3] = test system: SW480 cells; assay: Caspase activation, ApoStat flow cytometry, SW480; format: cell-based, human; details: IC50 dose, 72 h, fluorescence-labeled pan-caspase inhibitor
Summary of the method: as §1

[4] = target: T1, ovine COX-1 (Ovis aries, UniProt P05979); assay: COX Fluorescent Inhibitor Screening Assay Kit; format: biochemical; details: for % inhibition @ 100 μM COX-1: 100 μM compound
T1 sequence (P05979 25-600): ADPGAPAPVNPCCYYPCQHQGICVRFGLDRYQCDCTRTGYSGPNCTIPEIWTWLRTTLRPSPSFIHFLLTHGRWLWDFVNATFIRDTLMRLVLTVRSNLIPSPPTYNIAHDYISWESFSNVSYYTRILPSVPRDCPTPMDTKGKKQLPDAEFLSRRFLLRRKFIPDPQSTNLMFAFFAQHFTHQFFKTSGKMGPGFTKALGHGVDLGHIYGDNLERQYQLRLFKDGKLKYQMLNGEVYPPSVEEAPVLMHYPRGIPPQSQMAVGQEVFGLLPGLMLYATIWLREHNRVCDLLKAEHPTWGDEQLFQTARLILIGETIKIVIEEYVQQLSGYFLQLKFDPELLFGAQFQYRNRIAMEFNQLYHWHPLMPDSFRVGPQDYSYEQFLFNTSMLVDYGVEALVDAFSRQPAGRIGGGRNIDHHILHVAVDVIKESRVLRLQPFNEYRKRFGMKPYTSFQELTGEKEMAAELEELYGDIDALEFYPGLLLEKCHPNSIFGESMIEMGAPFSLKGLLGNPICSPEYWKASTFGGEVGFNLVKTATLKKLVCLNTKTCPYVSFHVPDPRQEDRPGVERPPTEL

[5] = test system: CT26; assay: Crystal violet; format: cell-based, mouse; details: read-out: IC50 CT26 CV
Summary of the method: as §2

[6] = test system: COX-1; details: read-out: IC50(COX-1) literature value; in blood; cited from earlier work
[7] = test system: HT29; assay: Crystal violet; format: cell-based, human; details: read-out: IC50 HT29 CV
Summary of the method: as §2

[8] = test system: SW480; assay: Crystal violet; format: cell-based, human; details: read-out: IC50 SW480 CV
Summary of the method: as §2

[9] = target: T2, human COX-2 (Homo sapiens, UniProt P35354); assay: biochemical; format: biochemical; details: for % inhibition @ 100 μM COX-2: 100 μM compound
T2 sequence (P35354 18-604): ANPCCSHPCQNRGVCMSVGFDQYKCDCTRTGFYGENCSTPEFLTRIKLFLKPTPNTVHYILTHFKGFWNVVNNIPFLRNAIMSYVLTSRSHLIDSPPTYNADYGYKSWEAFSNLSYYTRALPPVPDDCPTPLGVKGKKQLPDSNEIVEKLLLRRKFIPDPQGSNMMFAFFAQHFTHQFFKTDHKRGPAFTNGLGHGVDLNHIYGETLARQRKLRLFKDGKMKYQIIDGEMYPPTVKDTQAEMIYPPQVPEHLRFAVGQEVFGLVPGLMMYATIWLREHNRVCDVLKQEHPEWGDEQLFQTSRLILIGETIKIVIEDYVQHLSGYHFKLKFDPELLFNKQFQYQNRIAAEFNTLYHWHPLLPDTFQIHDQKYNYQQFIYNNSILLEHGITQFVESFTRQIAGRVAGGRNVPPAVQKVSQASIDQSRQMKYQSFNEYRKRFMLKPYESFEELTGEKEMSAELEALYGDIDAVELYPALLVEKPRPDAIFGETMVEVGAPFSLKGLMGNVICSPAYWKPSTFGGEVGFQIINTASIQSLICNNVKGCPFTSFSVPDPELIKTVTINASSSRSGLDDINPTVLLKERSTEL

[10] = test system: HT29; assay: MTT viability test, HT29; format: cell-based, human; details: read-out: IC50 HT29 MTT
Summary of the method: as §2

[11] = test system: HCT116; assay: MTT viability test, HCT116; format: cell-based, human; details: read-out: IC50 HCT116 MTT
Summary of the method: as §2

[12] = test system: SW480; assay: MTT viability test, SW480; format: cell-based, human; details: read-out: IC50 SW480 MTT
Summary of the method: as §2

[13] = test system: CT26; assay: MTT viability test, CT26; format: cell-based, mouse; details: read-out: IC50 CT26 MTT
Summary of the method: as §2

[14] = test system: human breast, bladder, and non-small lung cancer cell lines; details: read-out: cytotoxic potential; literature data; cited from earlier work
[15] = test system: SW480 cells; assay: Cell proliferation, CFSE flow cytometry, SW480; format: cell-based, human; details: SW480, IC50 dose, 72 h
Summary of the method: (§3)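 HCT116 (2 × 10^5/well) or SW480 (1.5 × 10^5/well) cells were prelabelled with 1 μM CFSE in six-well plates. They were then exposed to test compound in culture medium (≤0.1% DMSO) for 72 h. CFSE dilution was measured by flow cytometry. Data are representative of three independent experiments.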

[16] = test system: SW480 cells; assay: ROS/RNS production, DHR flow cytometry, SW480; format: cell-based, human; details: SW480, IC50 dose, 72 h
Summary of the method: (§4)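 HCT116 (2 × 10^5/well) and SW480 (1.5 × 10^5/well) cells in six-well plates were treated with test compound for 72 h. Treatment was in culture medium containing 1 μM dihydrorhodamine 123 (≤0.1% DMSO). Intracellular ROS/RNS was measured as fluorescence by flow cytometry. Data are representative of three independent experiments.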

[17] = test system: HCT116 cells; assay: Cell proliferation, CFSE flow cytometry, HCT116; format: cell-based, human; details: HCT116, IC50 dose, 72 h
Summary of the method: as §3

[18] = test system: HCT116 cells; assay: ROS/RNS production, DHR flow cytometry, HCT116; format: cell-based, human; details: HCT116, IC50 dose, 72 h
Summary of the method: as §4

| Compound | caspase activation, % HCT116 cells [1] [%] | caspase activation, % SW480 cells [3] [%] | IC50 ([2]; 72 h, COX-2 –) [µM] | IC50 ([5]; 72 h, COX-2 +) [µM] | IC50 ([7]; 72 h, COX-2 +) [µM] | IC50 ([8]; 72 h, COX-2 –) [µM] | IC50 ([10]; 72 h, COX-2 +) [µM] | IC50 ([11]; 72 h, COX-2 –) [µM] | IC50 ([12]; 72 h, COX-2 –) [µM] | IC50 ([13]; 72 h, COX-2 +) [µM] | % inhibition @ 100 μM COX-1 ([4]; no BSA) [%] | % inhibition @ 100 μM COX-2 ([9]; no BSA) [%] | further results |
| --- | --- | --- | --- | --- | --- | --- | --- | --- | --- | --- | --- | --- | --- |
| Cc1cccc(Nc2ccccc2C(=O)O)c1C [compound 1, Mefenamic acid, reference compound] | 0.5 | 5.2 | – | – | – | – | – | – | – | – | – | – | IC50 ([2]; Homo sapiens, HCT-116, 72 h): 101 ± 6.5 µM; IC50 [4]: 0.12 µM; inhibition plateau COX-1 ([4]; concentration range between 1 and 100 μM): around 60%; inhibition at 100 µM ([4]; read-out: % inhibition @ 100 μM COX-1): 59%; IC50 ([5]; Mus musculus, CT26, 72 h): 163 ± 2 µM; IC50 [6]: 1.94 µM; IC50 ([7]; Homo sapiens, HT-29, 72 h): > 200 µM; IC50 ([8]; Homo sapiens, SW480, 72 h): 120 ± 6.1 µM; IC50 COX-2 [9]: no IC50 value could be determined; inhibition at 100 µM ([9]; read-out: % inhibition @ 100 μM COX-2): 20%; IC50 ([10]; Homo sapiens, HT-29, 72 h): > 200 µM; IC50 ([11]; Homo sapiens, HCT-116, 72 h): 96.2 ± 7.9 µM; IC50 ([12]; Homo sapiens, SW480, 72 h): 104 ± 6.4 µM; IC50 ([13]; Mus musculus, CT26, 72 h): 114 ± 4.2 µM; IC50 [14]: ~20 µM |
| N-(1,2-Dicarba-closo-dodecaboran-9-yl)-2-benzoic acid [2c] | – | – | 83.6 ± 3.8 | 93.3 ± 5.7 | > 200 | 75.6 ± 4 | 183 ± 3.7 | 74.6 ± 4.8 | 77.6 ± 0.1 | 61.6 ± 0.1 | – | – | – |
| N-(1,2-Dicarba-closo-dodecaboran-9-yl)-2-benzonitrile [2b] | 1.1 | 3.2 | 35.5 ± 3.1 | 47.2 ± 2.3 | > 200 | 24 ± 0.8 | 45.6 ± 2.7 | 34.4 ± 1.8 | 39 ± 1.2 | 38.3 ± 0.4 | 32 | 28 | cell division rate vs untreated cells [15]: remarkably lower; ROS/RNS production [16]: increased; cell division rate vs untreated cells [17]: remarkably lower; ROS/RNS production [18]: increased |
| N-(1,7-Dicarba-closo-dodecaboran-9-yl)-2-benzoic acid [3c] | – | – | 147 ± 8.6 | 160 ± 6.6 | > 200 | 117 ± 7.9 | 184 ± 4.5 | 93.2 ± 7.6 | 90.6 ± 3.3 | 76.5 ± 2.8 | 11 | – | – |
| N-(1,7-Dicarba-closo-dodecaboran-9-yl)-2-benzonitrile [3b] | 5.6 | 6.8 | 31.8 ± 2.3 | 37.4 ± 1.2 | 116 ± 2.2 | 24.9 ± 1.8 | 46.4 ± 2.9 | 28.2 ± 1.8 | 23.8 ± 2.1 | 22.4 ± 1.7 | 22 | 13 | cell division rate vs untreated cells [15]: remarkably lower; cell division rate vs untreated cells [17]: remarkably lower |
| N-(1,12-Dicarba-closo-dodecaboran-2-yl)-2-benzoic acid [4c] | – | – | 77.4 ± 3.4 | 137 ± 3.1 | > 200 | 76.4 ± 3.5 | 165 ± 0.3 | 67.6 ± 1.3 | 77.8 ± 0.4 | 72.6 ± 4.5 | 7 | – | – |
| N-(1,12-Dicarba-closo-dodecaboran-2-yl)-2-benzonitrile [4b] | – | – | > 200 | > 200 | > 200 | > 200 | > 200 | > 200 | > 200 | > 200 | 12 | – | – |
| Sodium rac-[N-(7,8-dicarba-closo-dodecaboran-6-yl)-2-benzonitrile] [compound 5] | – | – | 115 ± 6 | 150 ± 4.9 | 182 ± 1.7 | 84 ± 3.3 | 141 ± 7.8 | 129 ± 10 | 121 ± 4.5 | 167 ± 8.8 | 83 | 76 | IC50 ([4]; read-out: IC50 COX-1, no BSA): 40 µM; IC50 ([9]; read-out: IC50 COX-2, no BSA): 33 µM |
